Converted amounts (≈) assume the structure as drawn.

Common to all, as to assay type: functional
In experiment [1] the test system is HUVEC. The experiment can be described thus: Anti-proliferative activity against human umbilical vein endothelial cells (HUVECs). The procedure, abridged:
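HUVECs seeded at 1500 cells/well and cultured 24 h at 37 °C, then exposed to a dose-response series of compound for 24 h. Proliferation was read as ³H-thymidine incorporation by scintillation proximity assay. GI₅₀ was taken from plots of percent-of-control ³H-thymidine uptake versus compound concentration.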

Experiment [2] concerns HUVEC. Put plainly: In vitro anti-proliferative activity against human umbilical vein endothelial cells at 5 uM. As to conditions: for inhibition of growth at 5 µM: Homo sapiens, HUVEC, read-out: GI.
For experiment [3], the species on record is Bos taurus. Put plainly: Anti-proliferative activity against calf endothelial cells. As to conditions: endothelial cell.

With `COc1cc(/C=C/C(=O)Nc2ccc(NC(=O)[C@@H](O)[C@H](N)CC3CCCCC3)cc2)cc(OC)c1OC` (stereo in doubt), in experiment [1], halving of growth (GI50) required 2000 nM. Further, the “growth inhibition (GI)” value in experiment [2] worked out at 96%.

On to `COc1cc(/C=C/C(=O)Nc2ccc(NC(=O)[C@@H](O)[C@H](N)CCC3CCCCC3)cc2)cc(OC)c1OC`, for which the GI50 in experiment [1] (Homo sapiens, HUVEC) stood at 800 nM. Further, in experiment [2], the inhibition of growth at 5 µM was greater than 98%.

Consider `COc1cc(/C=C/C(=O)Nc2ccc(NC(=O)[C@@H](O)[C@H](N)Cc3ccccc3)cc2)cc(OC)c1OC`, for which the inhibition of growth at 5 µM in experiment [2] is 93%.

For the molecule `COc1cc(NC(=O)/C=C/c2cc(OC)c(OC)c(OC)c2)ccc1NC(=O)[C@@H](O)[C@H](N)CCc1ccccc1`, the GI50 in experiment [1] (Homo sapiens, HUVEC) was 700 nM. Further, the inhibition of growth at 5 µM in experiment [2] is greater than 98%.

Turning to `CCSCC[C@@H](N)[C@H](O)C(=O)Nc1ccc(NC(=O)c2ccc(OC)cc2)cc1` (single isomer, unassigned), the inhibition of growth at 5 µM in experiment [2] is 15%.

`CCOc1ccc(CCC(=O)Nc2ccc(NC(=O)[C@@H](O)[C@H](N)CC3CCCCC3)cc2)cc1`: in experiment [2], the inhibition of growth at 5 µM worked out at 42%.

On to `COc1cc(/C=C/C(=O)NC2CCC(NC(=O)[C@@H](O)[C@H](N)CCc3ccccc3)CC2)cc(OC)c1OC` (some centres not stated), for which the inhibition of growth at 5 µM in experiment [2] stood at 46%.

As to `CCSCC[C@@H](N)[C@H](O)C(=O)Nc1ccc(NC(=O)/C=C/c2cc(OC)c(OC)c(OC)c2)cc1`, the inhibition of growth at 5 µM in experiment [2] came out at 89%.

`CCSCC[C@@H](N)[C@H](O)C(=O)Nc1ccccc1`: in experiment [2], the inhibition of growth at 5 µM stood at 0%.

`CCSCCC(N)C(O)C(=O)Nc1ccc(NC(=O)/C=C/c2ccccc2)cc1` (single isomer, unassigned): the inhibition of growth at 5 µM in experiment [2] is 48%.

`COc1cc(/C=C/C(=O)Nc2ccc(NC(=O)[C@@H](O)[C@H](N)CCc3ccccc3)c(C)c2)cc(OC)c1OC` showed a GI50 in experiment [1] (Homo sapiens, HUVEC) of 2300 nM. The inhibition of growth at 5 µM in experiment [2] came to 92%.

`COc1cc(/C=C/C(=O)Nc2ccc(NC(=O)[C@@H](O)[C@H](N)CC3CCCCC3)cc2)cc(OC)c1OC` (stereo in doubt; 11) showed a GI50 in experiment [1] of 670 nM. In experiment [2], the inhibition of growth at 5 µM was greater than 98%.

In turn, `COc1cc(/C=C/C(=O)O[C@@H]2CC[C@]3(CO3)[C@@H]([C@]3(C)O[C@H]3CCC=C(C)C)[C@@H]2OC)cc(OC)c1OC` came in with an IC50 in experiment [3] of 3e-05 ng/mL (≈ 5.81e-05 nM).

`CCOc1ccc(/C=C/C(=O)Nc2ccc(NC(=O)[C@@H](O)[C@H](N)CC3CCCCC3)cc2)cc1`: in experiment [1] (Homo sapiens, HUVEC), it took 1000 nM to inhibit growth by half (GI50). Further, the inhibition of growth at 5 µM in experiment [2] is greater than 98%.

For the molecule `CCOc1ccc(/C=C/C(=O)Nc2ccc(NC(=O)C(O)C(N)CCSCC)cc2)cc1` (single isomer, unassigned), the inhibition of growth at 5 µM in experiment [2] turned out to be 91%.

Consider `CCSCCC(N)C(O)C(=O)Nc1ccc(NC(=O)/C=C/c2ccc(OC)cc2)cc1` (single isomer, unassigned), for which, in experiment [2], the inhibition of growth at 5 µM is 43%.

In turn, `COc1cc(/C=C/C(=O)Nc2ccc(NC(=O)[C@@H](O)[C@H](N)CC3CCCCC3)cc2C)cc(OC)c1OC` had a GI50 in experiment [1] (Homo sapiens, HUVEC) of 1800 nM. Besides, in experiment [2], the inhibition of growth at 5 µM was greater than 98%.

In turn, `COc1cc(NC(=O)[C@@H](O)[C@H](N)CC2CCCCC2)ccc1NC(=O)/C=C/c1cc(OC)c(OC)c(OC)c1` displayed a GI50 in experiment [1] (Homo sapiens, HUVEC) of 1200 nM. For the same molecule, the inhibition of growth at 5 µM in experiment [2] was greater than 98%.

In experiment [1] (Homo sapiens, HUVEC), `CCOc1ccc(/C=C/C(=O)Nc2ccc(NC(=O)[C@@H](O)[C@H](N)CCc3ccccc3)cc2)cc1` returned a GI50 of 1800 nM. In experiment [2], the inhibition of growth at 5 µM is greater than 98%.

In the case of `COc1cc(/C=C/C(=O)NC2CCC(NC(=O)[C@@H](O)[C@H](N)CC3CCCCC3)CC2)cc(OC)c1OC` (some centres not stated), the inhibition of growth at 5 µM in experiment [2] was found to be 52%.

Molecule `COc1cc(/C=C/C(=O)Nc2ccc(NC(=O)[C@@H](O)[C@H](N)CCc3ccccc3)cc2)cc(OC)c1OC` returned a GI50 in experiment [1] (Homo sapiens, HUVEC) of 850 nM. Further, the inhibition of growth at 5 µM in experiment [2] was greater than 98%.

Regarding `CCSCC[C@@H](N)[C@H](O)C(=O)Nc1ccc(NC(=O)c2cc(OC)c(OC)c(OC)c2)cc1` (single isomer, unassigned), the inhibition of growth at 5 µM in experiment [2] was found to be 20%.

These data come from ChEMBL document CHEMBL1149197, “Design and synthesis of beta-amino-alpha-hydroxy amide derivatives as inhibitors of MetAP2 and HUVEC growth” (Bioorg Med Chem Lett, 2004).
